167 variants from the RNAGym collection of RNA variant scans (doi:10.1038/nmeth.2970) can be followed below.

B1: NELF-E aptamer (parent)
chain: CCCAACGACUGCCGAGCGAGAUUACGCUUGAGCGCCCCACUGAGGAUGCCCACGGGCGAUUGGGGCACGG

In this data set the parent is B1. The data set can be described thus: HiTS-RAP. The conditions noted are these: with NELF-E (Drosophila). In outline:
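Kd came from weighted Hill fits to the first binding curve, with intensities normalised to sequencing intensity and averaged per sequence, keeping only fits whose variance was below 1,000,000. That curve was imaged on an Illumina GAIIx flowcell, where sequenced aptamer DNA templates with a T7 promoter and ter site had been transcribed in situ by T7 RNA polymerase and halted by GST-Tus (30 minutes, 37°C). Before each image, clusters equilibrated for 30 minutes at room temperature with NELF-E-mOrange at 0.064 to 1000 nM in HEPES binding buffer.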
For the variant A5U C6G, the Kd stood at 5.7 nM.

In the case of C6G G26U, the Kd was 5.54 nM.

On to C6G G26A, for which the Kd came out at 4.39 nM.

Take C6G G42U: the Kd is 13.8 nM.

C6G G42A: the Kd was 40.3 nM.

On to C6G U60C, for which the Kd is 10.3 nM.

As for C6G U60A, the Kd was 10.9 nM.

As for C6G C66A, the Kd is 5.34 nM.

On to C6G C66U, for which the Kd was found to be 5.41 nM.

In the case of A5G A8G, the Kd came out at 6.06 nM.

Regarding A5G A8U, the equilibrium dissociation constant (Kd) was found to be 6.29 nM.

Regarding A5G A8C, the dissociation constant Kd was determined as 9.31 nM.

Consider C6A A8U, for which the dissociation constant Kd came to 7.06 nM.

As for A5G U10C, the dissociation constant (Kd) is 4.79 nM.

Consider A5G U10A, for which the Kd turned out to be 4.67 nM.

For A5G U10G, the Kd was found to be 5.47 nM.

On to C6G A39U, for which the Kd was found to be 28.8 nM.

In the case of C6G A39C, the Kd stood at 24 nM.

As to C6G A39G, the Kd worked out at 9.71 nM.

On to A5G G63U, for which the dissociation constant (Kd) was determined as 12.1 nM.

On to A5G G63A, for which the Kd is 14.1 nM.

Consider A5G G48A, for which the Kd was 12.6 nM.

Consider A5C U10G, for which the dissociation constant (Kd) is 6.68 nM.

Regarding A5G G16U, the equilibrium dissociation constant (Kd) was determined as 7.42 nM.

Consider A5G G16A, for which the dissociation constant Kd was found to be 6.56 nM.

Take A5U A15U: the equilibrium dissociation constant (Kd) amounted to 6.62 nM.

A5U A15G: the Kd was 5.49 nM.

For the variant C6G C57G, the Kd turned out to be 6.54 nM.

In the case of C6G C57U, the Kd is 6.1 nM.

Take C6G A43U: the Kd was found to be 87.2 nM.

For C6G A43G, the Kd turned out to be 34.4 nM.

On to C6G G32A, for which the Kd was determined as 4.6 nM.

With A5G A59G, the Kd is 29.5 nM.

As to A5G A59U, the Kd was found to be 113 nM.

For C6G U47G, the equilibrium dissociation constant (Kd) came to 6.93 nM.

As to C6G U47A, the dissociation constant (Kd) came out at 10.5 nM.

Regarding C6G G54A, the Kd came to 12.5 nM.

For the variant C6G G54U, the dissociation constant (Kd) came to 9.57 nM.

For the variant C6G C13U, the dissociation constant (Kd) was 4.96 nM.

As to C6G C13G, the equilibrium dissociation constant (Kd) worked out at 5.09 nM.

For the variant A5U C57U, the dissociation constant Kd was found to be 6.5 nM.

For the variant C6A U10G, the Kd amounted to 5.78 nM.

As for A5G G55U, the dissociation constant Kd was found to be 7.72 nM.

A5G G55A: the equilibrium dissociation constant (Kd) was 11.2 nM.

For the variant C6G A46G, the dissociation constant Kd was determined as 40.5 nM.

Regarding C6G A46U, the Kd is 56.8 nM.

On to A5G G20U, for which the dissociation constant (Kd) came to 6.78 nM.

Regarding A5G G20A, the Kd is 6.58 nM.

On to A5G U61A, for which the Kd is 37.8 nM.

For the variant A5G U61C, the Kd was 64.6 nM.

On to A5G G26A, for which the dissociation constant (Kd) was 5.29 nM.

In the case of A5G G26U, the equilibrium dissociation constant (Kd) was determined as 7.39 nM.

As for A5U U47A, the Kd was determined as 10.5 nM.

A5U U47G: the dissociation constant (Kd) was determined as 7.11 nM.

With A5G U23A, the Kd was found to be 5.47 nM.

Consider A5G U23G, for which the Kd worked out at 6.21 nM.

For A5G U23C, the Kd is 5.22 nM.

For the variant C6G U10G, the dissociation constant (Kd) was found to be 4.77 nM.

C6G U10A: the Kd was 5.16 nM.

Consider C6G U10C, for which the Kd worked out at 5.34 nM.

For the variant A5U G65U, the dissociation constant (Kd) worked out at 8.58 nM.

Turning to A5U G65A, the Kd was found to be 6.8 nM.

Regarding C6G G20U, the equilibrium dissociation constant (Kd) was 6.34 nM.

On to C6G G20A, for which the Kd worked out at 6.35 nM.

As for A5G C33U, the equilibrium dissociation constant (Kd) amounted to 6.71 nM.

Take C6A G11U: the Kd was found to be 6.57 nM.

For C6G C50G, the Kd came to 5.53 nM.

Regarding C6G C50U, the dissociation constant (Kd) was 16.1 nM.

As to A5G C17G, the equilibrium dissociation constant (Kd) is 5.22 nM.

As to A5G C17U, the equilibrium dissociation constant (Kd) came out at 6.29 nM.

As for A5G A21G, the Kd was 5.66 nM.

Consider A5G A21U, for which the Kd was found to be 6.3 nM.

As for A5G C51U, the Kd came out at 7.39 nM.

As for C6G G16A, the Kd was found to be 5.84 nM.

As for C6G G16U, the Kd came out at 6.81 nM.

For A5U U61C, the Kd came to 85.8 nM.

As to A5U U61A, the Kd is 41.2 nM.

For the variant A5C G16U, the Kd came to 8.04 nM.

Consider A5G A39G, for which the dissociation constant (Kd) was found to be 13.2 nM.

For A5G A39C, the Kd turned out to be 22.3 nM.

In the case of A5G A39U, the Kd was 34.5 nM.

On to A5G C13U, for which the equilibrium dissociation constant (Kd) was found to be 5.63 nM.

With A5G C13G, the Kd was 5.6 nM.

Consider A5G C13A, for which the Kd stood at 5.36 nM.

In the case of A5C U41G, the Kd was 7.61 nM.

Regarding A5C C9G, the Kd is 7.82 nM.

For A5C G14U, the Kd came to 6.73 nM.

As for C6G C49U, the Kd came out at 20.2 nM.

Take C6G C49G: the dissociation constant (Kd) was 8.75 nM.

Consider C6G C40G, for which the equilibrium dissociation constant (Kd) is 8.23 nM.

For C6G C40U, the Kd came to 70.3 nM.

Consider A5U G54A, for which the Kd was 13.9 nM.

Take C6G G14A: the Kd stood at 5.15 nM.

Consider C6G G14U, for which the Kd stood at 6.12 nM.

A5G C36U: the equilibrium dissociation constant (Kd) stood at 6.13 nM.

As for A5G A15U, the Kd turned out to be 7.04 nM.

For A5G A15G, the dissociation constant Kd amounted to 6.77 nM.

For A5G U60C, the dissociation constant (Kd) was 11.3 nM.

Turning to C6G C38A, the Kd was 45.1 nM.

Consider C6G C38U, for which the dissociation constant Kd was found to be 10.4 nM.

Turning to A5U C66U, the dissociation constant (Kd) amounted to 4.52 nM.

For the variant A5U A39G, the Kd came to 8.51 nM.

Consider A5U A39U, for which the Kd worked out at 29.7 nM.

Take A5G C6G: the Kd came to 5.46 nM.

For A5G C6U, the equilibrium dissociation constant (Kd) came out at 5.92 nM.

For the variant A5G C6A, the dissociation constant Kd came out at 6.25 nM.

Turning to A5G G7U, the equilibrium dissociation constant (Kd) was 6.59 nM.

Consider A5G G7A, for which the Kd came out at 6.52 nM.

Consider A5U C9G, for which the Kd was determined as 6.45 nM.

As for A5U C9U, the equilibrium dissociation constant (Kd) is 6.47 nM.

C6G G30A: the dissociation constant (Kd) is 4.52 nM.

For the variant C6G G30U, the Kd was 6.84 nM.

Turning to C6A U22G, the Kd stood at 7.16 nM.

As for A5U G18A, the Kd stood at 5.46 nM.

In the case of C6G G62U, the Kd is 7.26 nM.

As to C6G G62A, the equilibrium dissociation constant (Kd) is 21.9 nM.

Turning to A5C C6G, the Kd came to 5.97 nM.

For C6G G58U, the dissociation constant (Kd) was 6.94 nM.

On to A5G G30A, for which the Kd was determined as 5.43 nM.

A5G G64A: the dissociation constant Kd is 8.07 nM.

On to A5G C27U, for which the Kd is 5.87 nM.

As for A5G C38U, the dissociation constant Kd was found to be 9.85 nM.

Take A5G C53U: the equilibrium dissociation constant (Kd) is 4.59 nM.

With A5G G11A, the Kd turned out to be 6.61 nM.

A5G G11U: the Kd was determined as 6.9 nM.

As for C6G A67U, the Kd was 6.45 nM.

With C6G A67G, the dissociation constant Kd amounted to 6.07 nM.

For C6G G7A, the Kd came to 6.58 nM.

Regarding C6G G7U, the dissociation constant Kd was determined as 5.56 nM.

As to C6G G7C, the Kd came to 7.44 nM.

For A5U G14U, the dissociation constant Kd turned out to be 6.34 nM.

For A5U G14A, the dissociation constant Kd is 6.18 nM.

As for C6G C9U, the Kd was determined as 5.58 nM.

For C6G C9G, the Kd turned out to be 5.38 nM.

Regarding A5U A52G, the dissociation constant (Kd) came out at 7.25 nM.

Take A5U A52U: the Kd is 18.4 nM.

In the case of A5U C38U, the Kd was found to be 10.6 nM.

As to A5U A31G, the dissociation constant (Kd) was 7.03 nM.

Take C6G U28G: the equilibrium dissociation constant (Kd) was determined as 6.54 nM.

With C6G U28C, the Kd worked out at 9 nM.

On to C6G U28A, for which the Kd turned out to be 5.13 nM.

Turning to A5G U41C, the Kd is 84.9 nM.

Regarding A5G U41A, the Kd was found to be 25 nM.

As to A5G U41G, the Kd was 6.23 nM.

As for C6A U29G, the dissociation constant (Kd) worked out at 6.91 nM.

For the variant A5C U23G, the Kd is 7.92 nM.

Take A5C U22G: the equilibrium dissociation constant (Kd) was 6.87 nM.

Take A5U G32A: the Kd turned out to be 4.34 nM.

As for A5U U10C, the Kd came out at 4.96 nM.

For the variant A5U U10A, the Kd was determined as 7.7 nM.

For A5U U10G, the Kd came to 5.49 nM.

As to C6G G55A, the Kd was determined as 6.61 nM.

As for C6G G55U, the Kd amounted to 6.23 nM.

As for A5U C37A, the Kd was 14.8 nM.

As for A5U A8C, the Kd came to 8.3 nM.

For A5U A8G, the Kd came to 6.23 nM.

On to A5U A8U, for which the dissociation constant (Kd) is 6.78 nM.

Regarding A5U A59G, the equilibrium dissociation constant (Kd) amounted to 81.5 nM.

Regarding C6G A31G, the Kd is 6.87 nM.

Regarding C6G A31U, the Kd was found to be 5.5 nM.

In the case of C6A A24G, the Kd was 7.36 nM.

On to C6G A24U, for which the Kd was found to be 8.62 nM.

As to C6G A24G, the dissociation constant Kd was found to be 5.79 nM.

As for C6G G56A, the Kd amounted to 8.34 nM.

As for C6G G56U, the dissociation constant Kd came out at 4.89 nM.

Consider A5U G7U, for which the Kd is 6.92 nM.

Regarding A5U G7A, the Kd turned out to be 6.51 nM.

The Kd is the concentration at which binding is half-saturated.
